# In ChEMBL document CHEMBL1811814, “Synthesis and evaluation of indole, pyrazole, chromone and pyrimidine based conjugates for tumor growth inhibitory activities--development of highly efficacious cytotoxic agents” (Eur J Med Chem, 2010):
# Experiments:
# Assay type in all cases: functional
# Parameters in all cases: scale not given: the % may be the effect or the level left
# [1] = tested on: UACC-62; test: Growth inhibition of human UACC62 cells assessed tumor cell growth at 10^-5 M
# Procedure, shortened: (§1)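 Single-dose screen at 10^-5 M across the 60 human tumor cell line panel, run to NCI standards. The value is the percent growth of each cell line in the presence of compound. Compounds active at this dose moved on to five-concentration testing (10^-4 to 10^-8 M).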
# [2] = tested on: SF-268; test: Growth inhibition of human SF268 cells assessed tumor cell growth at 10^-5 M
# Procedure, shortened: (§2)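 NCI 60-human-tumor-cell-line panel screen. Each compound was tested at a single concentration of 10^-5 M, and percent growth of tumor cells was recorded for each cell line. Growth inhibition was expressed from these percent-growth values.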
# [3] = tested on: SF-295; test: Growth inhibition of human SF295 cells assessed tumor cell growth at 10^-5 M; procedure, shortened: as §2
# [4] = tested on: HCC 2998; test: Growth inhibition of human HCC2998 cells assessed tumor cell growth at 10^-5 M; procedure, shortened: as §2
# [5] = tested on: SNB-75; test: Growth inhibition of human SNB75 cells assessed tumor cell growth at 10^-5 M; procedure, shortened: as §1
# [6] = tested on: MCF7; test: Growth inhibition of human MCF7 cells assessed tumor cell growth at 10^-5 M; procedure, shortened: as §2
# [7] = tested on: HT-29; test: Growth inhibition of human HT-29 cells assessed tumor cell growth at 10^-5 M; procedure, shortened: as §2
# [8] = tested on: MOLT-4; test: Growth inhibition of human MOLT4 cells assessed tumor cell growth at 10^-5 M; procedure, shortened: as §2
# [9] = tested on: NCI-H23; test: Growth inhibition of human NCI-H23 cells assessed tumor cell growth at 10^-5 M; procedure, shortened: as §2
# [10] = tested on: DU-145; test: Growth inhibition of human DU145 cells assessed tumor cell growth at 10^-5 M; procedure, shortened: as §2
# [11] = tested on: TK-10; test: Growth inhibition of human TK10 cells assessed tumor cell growth at 10^-5 M; procedure, shortened: as §1
# [12] = tested on: NCI-H522; test: Growth inhibition of human NCI-H522 cells assessed tumor cell growth at 10^-5 M; procedure, shortened: as §2
# [13] = tested on: KM12; test: Growth inhibition of human KM12 cells assessed tumor cell growth at 10^-5 M; procedure, shortened: as §2
# [14] = tested on: K562; test: Growth inhibition of human K562 cells assessed tumor cell growth at 10^-5 M; procedure, shortened: as §2
# [15] = tested on: MDA-MB-468; test: Growth inhibition of human MDA-MB-468 cells assessed tumor cell growth at 10^-5 M; procedure, shortened: as §2
# [16] = tested on: CCRF-CEM; test: Growth inhibition of human CCRF-CEM cells assessed tumor cell growth at 10^-5 M; procedure, shortened: as §2
# [17] = tested on: PC-3; test: Growth inhibition of human PC3 cells assessed tumor cell growth at 10^-5 M; procedure, shortened: as §2
# [18] = tested on: HCT-15; test: Growth inhibition of human HCT15 cells assessed tumor cell growth at 10^-5 M; procedure, shortened: as §2
# [19] = tested on: SK-MEL-28; test: Growth inhibition of human SK-MEL-28 cells assessed tumor cell growth at 10^-5 M; procedure, shortened: as §2
# [20] = tested on: M14; test: Growth inhibition of human M14 cells assessed tumor cell growth at 10^-5 M; procedure, shortened: as §2
# [21] = tested on: BT-549; test: Growth inhibition of human BT549 cells assessed tumor cell growth at 10^-5 M; procedure, shortened: as §2
# [22] = tested on: A549; test: Growth inhibition of human A549 cells assessed tumor cell growth at 10^-5 M; procedure, shortened: as §2
# [23] = tested on: SK-MEL-2; test: Growth inhibition of human SK-MEL-2 cells assessed tumor cell growth at 10^-5 M; procedure, shortened: as §2
# [24] = tested on: HL-60(TB); test: Growth inhibition of human HL-60(TB) cells assessed tumor cell growth at 10^-5 M
# Procedure, shortened: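 HL-60(TB), part of the 60-line panel, tested at a single concentration of 10^-5 M. The read-out is percent tumor cell growth relative to untreated growth.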
# [25] = tested on: MDA-MB-231; test: Growth inhibition of human MDA-MB-231 cells assessed tumor cell growth at 10^-5 M; procedure, shortened: as §2
# [26] = tested on: NCI/ADR-RES; test: Growth inhibition of human NCI/ADR-RES cells assessed tumor cell growth at 10^-5 M; procedure, shortened: as §2
# [27] = tested on: MDA-MB-435; test: Growth inhibition of human MDA-MB-435 cells assessed tumor cell growth at 10^-5 M; procedure, shortened: as §2
# [28] = tested on: A498; test: Growth inhibition of human A498 cells assessed tumor cell growth at 10^-5 M; procedure, shortened: as §2
# [29] = tested on: SK-MEL-5; test: Growth inhibition of human SK-MEL-5 cells assessed tumor cell growth at 10^-5 M; procedure, shortened: as §2
# [30] = tested on: HOP-92; test: Growth inhibition of human HOP92 cells assessed tumor cell growth at 10^-5 M; procedure, shortened: as §2
# [31] = tested on: UO-31; test: Growth inhibition of human UO31 cells assessed tumor cell growth at 10^-5 M; procedure, shortened: as §1
# [32] = tested on: Malme-3M; test: Growth inhibition of human MALME-3M cells assessed tumor cell growth at 10^-5 M; procedure, shortened: as §2
# [33] = tested on: OVCAR-5; test: Growth inhibition of human OVCAR5 cells assessed tumor cell growth at 10^-5 M; procedure, shortened: as §2
# [34] = tested on: OVCAR-3; test: Growth inhibition of human OVCAR3 cells assessed tumor cell growth at 10^-5 M; procedure, shortened: as §2
# [35] = tested on: SN12C; test: Growth inhibition of human SN12C cells assessed tumor cell growth at 10^-5 M; procedure, shortened: as §2
# [36] = tested on: HOP-62; test: Growth inhibition of human HOP62 cells assessed tumor cell growth at 10^-5 M; procedure, shortened: as §2
# [37] = tested on: NCI-H226; test: Growth inhibition of human NCI-H226 cells assessed tumor cell growth at 10^-5 M; procedure, shortened: as §2
# [38] = tested on: NCI-H322M; test: Growth inhibition of human NCI-H322M cells assessed tumor cell growth at 10^-5 M; procedure, shortened: as §2
# [39] = tested on: COLO 205; test: Growth inhibition of human COLO205 cells assessed tumor cell growth at 10^-5 M; procedure, shortened: as §2
# [40] = tested on: IGROV-1; test: Growth inhibition of human IGROV1 cells assessed tumor cell growth at 10^-5 M; procedure, shortened: as §2
# [41] = tested on: NCI-H460; test: Growth inhibition of human NCI-H460 cells assessed tumor cell growth at 10^-5 M; procedure, shortened: as §2
# [42] = tested on: SNB-19; test: Growth inhibition of human SNB19 cells assessed tumor cell growth at 10^-5 M; procedure, shortened: as §1
# [43] = tested on: SW-620; test: Growth inhibition of human SW620 cells assessed tumor cell growth at 10^-5 M; procedure, shortened: as §1
# [44] = tested on: UACC-257; test: Growth inhibition of human UACC257 cells assessed tumor cell growth at 10^-5 M; procedure, shortened: as §1
# [45] = tested on: T47D; test: Growth inhibition of human T47D cells assessed tumor cell growth at 10^-5 M; procedure, shortened: as §1
# [46] = tested on: OVCAR-8; test: Growth inhibition of human OVCAR8 cells assessed tumor cell growth at 10^-5 M; procedure, shortened: as §2
# [47] = tested on: HCT-116; test: Growth inhibition of human HCT116 cells assessed tumor cell growth at 10^-5 M; procedure, shortened: as §2
# [48] = tested on: CAKI-1; test: Growth inhibition of human Caki1 cells assessed tumor cell growth at 10^-5 M; procedure, shortened: as §2
# [49] = tested on: EKVX; test: Growth inhibition of human EKVX cells assessed tumor cell growth at 10^-5 M; procedure, shortened: as §2
# [50] = tested on: ACHN; test: Growth inhibition of human ACHN cells assessed tumor cell growth at 10^-5 M; procedure, shortened: as §2
# [51] = tested on: SK-OV-3; test: Growth inhibition of human SKOV3 cells assessed tumor cell growth at 10^-5 M; procedure, shortened: as §2
# [52] = tested on: U-251; test: Growth inhibition of human U251 cells assessed tumor cell growth at 10^-5 M; procedure, shortened: as §1
# [53] = tested on: RXF 393; test: Growth inhibition of human RXF393 cells assessed tumor cell growth at 10^-5 M; procedure, shortened: as §2
# [54] = tested on: SF-539; test: Growth inhibition of human SF539 cells assessed tumor cell growth at 10^-5 M; procedure, shortened: as §2
# [55] = Growth inhibition of human Hs 578T cells assessed tumor cell growth at 10^-5 M; procedure, shortened: as §2
# [56] = tested on: 786-0; test: Growth inhibition of human 786-0 cells assessed tumor cell growth at 10^-5 M; procedure, shortened: as §2
# [57] = tested on: OVCAR-4; test: Growth inhibition of human OVCAR4 cells assessed tumor cell growth at 10^-5 M; procedure, shortened: as §2
# [58] = tested on: LOX IMVI; test: Growth inhibition of human LOXIMVI cells assessed tumor cell growth at 10^-5 M; procedure, shortened: as §2
# [59] = Growth inhibition of human […] cells assessed tumor cell growth at 10^-5 M; procedure, shortened: as §2
smiles,measurement,setting,value
CC1=NN(c2cccc(Cl)c2)C(=O)/C1=C\c1cn(C(=O)c2c(Cl)cccc2Cl)c2ccccc12,Activity,[1],84.14%
same,Activity,[2],99.71%
same,Activity,[3],96.99%
same,Activity,[4],87.28%
same,Activity,[5],81.76%
same,Activity,[6],84.58%
same,Activity,[7],110.62%
same,Activity,[8],78.5%
same,Activity,[9],78.46%
same,Activity,[10],113.79%
same,Activity,[11],123.88%
same,Activity,[12],87.52%
same,Activity,[13],100.84%
same,Activity,[14],120.99%
same,Activity,[15],98.04%
same,Activity,[16],107.14%
same,Activity,[17],93.89%
same,Activity,[18],102.31%
same,Activity,[19],108.69%
same,Activity,[20],88.55%
same,Activity,[21],95.67%
same,Activity,[22],103.17%
same,Activity,[23],95.14%
same,Activity,[24],95.11%
same,Activity,[25],82.49%
same,Activity,[26],90.21%
same,Activity,[27],109.08%
same,Activity,[28],102.24%
same,Activity,[29],93.87%
same,Activity,[30],75.93%
same,Activity,[31],75.46%
same,Activity,[32],100.66%
same,Activity,[33],78.09%
same,Activity,[34],105.51%
same,Activity,[35],100.77%
same,Activity,[36],92.85%
same,Activity,[37],97.86%
same,Activity,[38],99.91%
same,Activity,[39],105.8%
same,Activity,[40],100.26%
same,Activity,[41],102.74%
same,Activity,[42],100.95%
same,Activity,[43],96.65%
same,Activity,[44],88.84%
same,Activity,[45],77.75%
same,Activity,[46],89.79%
same,Activity,[47],93.25%
same,Activity,[48],89.11%
same,Activity,[49],70.54%
same,Activity,[50],90.96%
same,Activity,[51],93.9%
same,Activity,[52],111.4%
same,Activity,[53],96.55%
same,Activity,[54],88.35%
same,Activity,[55],93.53%
same,Activity,[56],101.2%
same,Activity,[57],94.88%
same,Activity,[58],91.86%
O=C1/C(=C\c2cn(C(=O)c3c(Cl)cccc3Cl)c3ccccc23)c2ccccc2N1C(=O)c1c(Cl)cccc1Cl,Activity,[1],63.8%
same,Activity,[2],95.7%
same,Activity,[3],90.6%
same,Activity,[4],116%
same,Activity,[5],88.8%
same,Activity,[6],84.8%
same,Activity,[7],108%
same,Activity,[8],84%
same,Activity,[9],96.6%
same,Activity,[10],135%
same,Activity,[11],101%
same,Activity,[12],87.4%
same,Activity,[13],99.3%
same,Activity,[14],85.2%
same,Activity,[15],126%
same,Activity,[16],87%
same,Activity,[17],73.1%
same,Activity,[18],65.9%
same,Activity,[19],103%
same,Activity,[20],94.2%
same,Activity,[21],85.3%
same,Activity,[22],91.2%
same,Activity,[23],92.3%
same,Activity,[24],109%
same,Activity,[25],74.3%
same,Activity,[26],104%
same,Activity,[27],112%
same,Activity,[28],126%
same,Activity,[29],84.8%
same,Activity,[30],48.5%
same,Activity,[31],72%
same,Activity,[32],94.9%
same,Activity,[33],83.7%
same,Activity,[34],96.7%
same,Activity,[35],92.7%
same,Activity,[36],98.7%
same,Activity,[37],92.9%
same,Activity,[38],124%
same,Activity,[39],69%
same,Activity,[40],69.9%
same,Activity,[41],114%
same,Activity,[42],97.3%
same,Activity,[43],117%
same,Activity,[44],104%
same,Activity,[45],91.6%
same,Activity,[46],94.1%
same,Activity,[47],82.5%
same,Activity,[48],67.5%
same,Activity,[59],75%
same,Activity,[49],99.4%
same,Activity,[50],78.6%
same,Activity,[51],93.4%
same,Activity,[52],87.1%
same,Activity,[53],113%
same,Activity,[54],95%
same,Activity,[55],152%
same,Activity,[56],100%
same,Activity,[57],104%
same,Activity,[58],95.8%
